Activity, Concentration and Specific incorporation data for one compound are collected here from ChEMBL document CHEMBL1129737, “Mechanism of selective incorporation of the melanoma seeker 2-thiouracil into growing melanin” (1996).

Each structure is given as a SMILES string.

The subject of experiment [1] is Mus musculus. Nature of the experiment: Absorbance at 350 nM of a solution of melanosomes obtained by treatment in hot alkali from tumor after ip injection at 0 min of assay as a measure of pigment content of tissue. The class given is functional.
Experiment [2] concerns Mus musculus. Briefly: Absorbance at 350 nM of a solution of melanosomes obtained by treatment in hot alkali from tumor after ip injection at 180 min of assay as a measure of pigment content of tissue. Type of experiment: functional.
Experiment [3] deals with Mus musculus. Briefly: Absorbance at 350 nM of a solution of melanosomes […] from tumor after ip injection at 30 min of assay as a measure of pigment content of tissue. Type of experiment: functional.
In experiment [4] the test system is Mus musculus. Briefly: Absorbance at 350 nM of a solution of melanosomes obtained by treatment in hot alkali from tumor after ip injection at 90 min of assay as a measure of pigment content of tissue. Type of experiment: functional.
The species named for experiment [5] is Mus musculus. Nature of the experiment: HPCL quantitation of resulting degradation product, pyrrole-2,3,5-tricarboxylic acid (PTCA) content after tumor isolation at 180 min of assay. The class given is functional, organism-based. In a few lines: (§1)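 B16 tumours were grown s.c. in female C57Bl/6 mice, which were given 10 μCi [2-14C]TU two weeks later. At each time point, melanosomes were isolated by sucrose density gradient ultracentrifugation. 4 mg was oxidized with alkaline H2O2 (1 M NaOH, 30% H2O2) for 3 h at 25 °C. PTCA was quantified by HPLC with 280 nm detection and expressed per mg.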

For experiment [6], the species on record is Mus musculus. Nature of the experiment: HPCL quantitation of resulting degradation product, pyrrole-2,3,5-tricarboxylic acid (PTCA) content after tumor isolation at 30 min of assay. Type of experiment: functional, organism-based. In a few lines: as §1
The species named for experiment [7] is Mus musculus. Nature of the experiment: HPCL quantitation of resulting degradation product, pyrrole-2,3,5-tricarboxylic acid (PTCA) content after tumor isolation at 90 min of assay. The class given is functional, organism-based. In a few lines: as §1
Experiment [8] is filed under the species Mus musculus. Briefly: HPCL quantitation of resulting degradation product, pyrrole-2,3,5-tricarboxylic acid (PTCA) content after tumor isolation at 0 min of assay. The class given is functional, organism-based. In a few lines: as §1
Experiment [9] has as its system Mus musculus. Nature of the experiment: Specific Incorporation (cpm/mg of melanin) of melanin after isolation from tumor after ip injection at 180 min of assay. Type of experiment: functional. In a few lines:
(§2)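 Mice (female C57Bl/6, s.c. B16 melanoma, two weeks) received 10 μCi [2-14C]TU and were euthanized at the noted times. Tumours were weighed, frozen, homogenized in 1% acetic acid–ethanol (30:70) and centrifuged. Melanosomal melanin was purified on a sucrose density gradient, dried to constant weight, and radioactivity was expressed as cpm/mg melanin.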

Experiment [10] has as its system Mus musculus. Nature of the experiment: Specific Incorporation (cpm/mg of melanin) of melanin after isolation from tumor after ip injection at 30 min of assay. The class given is functional. In a few lines:
as §2

Experiment [11] has as its system Mus musculus. Briefly: Specific Incorporation (cpm/mg of melanin) of melanin after isolation from tumor after ip injection at 90 min of assay. Type of experiment: functional. In a few lines: as §2

`O=c1cc[nH]c(=S)[nH]1` [THIOURACIL]: the Activity with Mus musculus [1] came to 0.071; in the experiment with Mus musculus [2] it was 0.043; with Mus musculus [3], 0.032; with Mus musculus [4], 0.036. Besides, the Concentration in the experiment listed under Mus musculus [5] worked out at 589 ng/mg; in the experiment listed under Mus musculus [6], 493 ng/mg; in the experiment filed under Mus musculus [7] it was 560 ng/mg; in the experiment listed under Mus musculus [8], 1120 ng/mg. The Specific incorporation in the experiment on Mus musculus [9] is reported as 2300 c.p.m. (mg of melanin)-1; in the experiment with Mus musculus [10] it was 2500 c.p.m. (mg of melanin)-1; in the experiment on Mus musculus [11] it was 2600 c.p.m. (mg of melanin)-1.
